High-throughput results from PubChem BioAssay.
KCNQ1 block: inhibitors of human KCNQ1 channel, primary screen, cell-based, thallium flux, high-throughput; CHO-K1 KCNQ1, FluxOR thallium flux fluorescence; active compounds read high; B-score at 10 µM; 310,000 compounds, 1.3% hits; Potassium voltage-gated channel subfamily KQT member 1 (Homo sapiens), P51787;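 active = compounds whose thallium flux B-score, printed positive for inhibition, exceeds three library SD while starting fluorescence stays within three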;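 note: channel opened by potassium depolarization with thallium stimulus after 20 min compound exposure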
Kir21 inh: inhibitors of mouse Kir2.1 inward-rectifier potassium channel; AID 1672, 2009; Inward rectifier potassium channel 2 (Mus musculus), P35561; B-score at 10 µM; HEK293-Kir2.1, FluxOR thallium flux fluorescence; active compounds read low; 310,000 compounds, 0.85% hits;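 active = fluorescence ratio B-score at or below minus 3 SD of library scores, with starting-brightness B-score within 2 SD, cut at about -4.2 in these data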;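 note: channel flux triggered by added potassium and thallium sulfate stimulus; B-score of peak minus minimum fluorescence over baseline after thallium stimulus; more negative B-score means stronger Kir2.1 block with less thallium influx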
Target sequence (P35561 whole entry, looked up): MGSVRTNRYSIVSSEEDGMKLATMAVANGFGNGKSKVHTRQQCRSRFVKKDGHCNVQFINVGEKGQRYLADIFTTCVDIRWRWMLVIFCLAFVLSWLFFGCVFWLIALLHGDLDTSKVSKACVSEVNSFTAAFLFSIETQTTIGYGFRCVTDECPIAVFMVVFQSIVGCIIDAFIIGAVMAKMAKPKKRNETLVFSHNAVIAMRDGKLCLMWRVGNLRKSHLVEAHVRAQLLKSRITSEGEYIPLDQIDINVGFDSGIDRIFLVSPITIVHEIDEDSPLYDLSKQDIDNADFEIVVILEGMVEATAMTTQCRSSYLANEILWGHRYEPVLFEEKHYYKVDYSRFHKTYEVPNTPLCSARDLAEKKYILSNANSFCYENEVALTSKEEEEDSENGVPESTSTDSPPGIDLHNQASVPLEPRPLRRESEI
hERG protect: hERG rescue from dofetilide block, primary screen, cell-based, CHO-hERG, FluxOR thallium flux, dofetilide IC70; Voltage-gated inwardly rectifying potassium channel KCNH2 (Homo sapiens), Q12809; dofetilide IC70 present; activation (rescue from dofetilide block), less the hit threshold, % at 10 µM; 310,000 compounds, 0.51% hits; AID 1511, 2009;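 active = activation above the mean of controls blocked by dofetilide plus 5 SD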;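 note: thallium influx through hERG after potassium depolarization seen as dye fluorescence rise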
KCNK3 block: human KCNK3 channel inhibitors, primary screen, CHO cells, FluxOR thallium flux, B-score. Potassium channel subfamily K member 3 (Homo sapiens), O14649. FluxOR fluorescence; active compounds read low. B-score at 10 µM. 340,000 compounds, 0.84% hits;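 active = B-score under library mean minus 4 SD, starting fluorescence ratio at most library mean plus 5 SD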;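 note: more negative B-score means stronger inhibition of thallium flux through KCNK3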
KCNK9 block: KCNK9 potassium channel inhibitors, primary screen, HEK293 cells, thallium flux. Potassium channel subfamily K member 9 (Homo sapiens), Q9NPC2. FluxOR thallium flux fluorescence; active compounds read low. B-score at 10 µM. 310,000 compounds, 1.2% hits;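 active = ratio B-score over 3 SD below the library mean, with starting fluorescence within 5 SD of its mean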;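 note: negative B-score means less thallium flux so channel inhibition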
KCNQ1 act: potentiators or activators of KCNQ1 channel, primary screen, cell-based, thallium flux, high-throughput | B-score at 10 µM | Potassium voltage-gated channel subfamily KQT member 1 (Homo sapiens), P51787 | AID 2648, 2010 | CHO-K1 KCNQ1, thallium flux FluxOR fluorescence; active compounds read high | 310,000 compounds, 0.35% hits;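 active = fluorescence ratio B-score, a plate-corrected score, at least three library SD, with initial intensity B-score within 5 SD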
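Test system: CHO-K1 cells stably expressing KCNQ1 / Medium: assay buffer / Also added: depolarizing K+/Tl+ stimulus, K2SO4 and Tl2SO4 each 12.5 mM in 5x stock / Incubation: 90 min dye loading and 20 min compound exposure, both at room temperature / Signal: thallium influx via FluxOR fluorescence, kinetic imaging / Evaluation: B score of baseline-normalized fluorescence ratio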
KCNK9 block conf: KCNK9 potassium channel inhibitors, confirmation, HEK293 cells, thallium flux, duplicate. FluxOR thallium flux fluorescence. inhibition, % at 10 µM. shares compounds with KCNK9 block. AID 492992, 2010. 4,900 compounds, 43% hits;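 active = thallium signal inhibited by more than 5 SD of the compound-free buffer control wells, on both duplicate plates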;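 note: 0% = assay buffer control wells without compound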
Kir2-1 spec: mouse Kir2.1 channel inhibition, confirmation, selectivity assay for KCNK9 modulator project, cell-based, HEK293, thallium flux | shares compounds with KCNK9 block | Kir2.1 cells, FluxOR thallium flux fluorescence | inhibition, % at 10 µM | 4,900 compounds, 4% hits;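 active = thallium signal drop more than 5 SD beyond the mean of the no-compound control wells, seen in both duplicate plates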;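 note: signal is fluorescence rise after thallium addition divided by baseline fluorescence; plate controls were assay buffer only for no effect and full block by chlorpromazine control for full effect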
HEK293 Tl ctr: thallium flux in non-induced HEK293 cells, confirmation, counter-screen for KCNK9 inhibitor project, cell-based, second counter screen, non-induced KCNK9-HEK293 | shares compounds with KCNK9 block | FluxOR thallium flux | inhibition, % at 10 µM | 4,900 compounds, 40% hits | AID 492997, 2010;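 active = thallium signal drop beyond 5 SD of the untreated control mean, on both duplicate plates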;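 note: plate controls were buffer only IC0 wells for no effect and SID17386958 at its maximal inhibitory level for full effect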
The depositor's hits bear a star; i = inactive; . = not tested or not shown. This is a sample that favours compounds with a hit; in the whole collection about 3.8% have one here.

SMILES	KCNQ1 block	Kir21 inh	hERG protect	KCNK3 block	KCNK9 block	KCNQ1 act	KCNK9 block conf	Kir2-1 spec	HEK293 Tl ctr
O=C(O)Cn1c(COc2ccc(Cl)cc2)nc2ccccc21	i	2.1	-7	i	i	i	.	.	.
Cc1sc2ncn(CC(=O)NCC(=O)N3CCN(c4ccc(F)cc4)CC3)c(=O)c2c1C	i	-0.21	-3	i	i	i	.	.	.
COC(=O)/C(=C/c1ccc2c(c1)c1ccccc1n2C)NC(=O)c1ccccc1	i	1.3	-6	i	-8.6*	i	54%*	i	38%*
c1ccc2oc(-c3csc(N4CCOCC4)n3)cc2c1	i	-1.1	-6	i	i	i	.	.	.
COc1ccc(N=C2SC(C(=O)Nc3ccc(OC)cc3)CC(=O)N2CCN2CCOCC2)cc1 (centres undefined)	i	0.23	-14	i	i	i	.	.	.
Cc1cc(C)cc(N2CC(C(=O)OCC(=O)Nc3cc(C)on3)CC2=O)c1 (centres undefined)	i	-1.5	-3	i	i	i	.	.	.
N#CC1=C(N)SC(N)=C(C#N)C1c1ccc([N+](=O)[O-])cc1	i	-0.39	-6	i	i	i	i	i	i
COc1ccccc1-c1c(-c2ccc(OCC(=O)NN)cc2O)n[nH]c1C(F)(F)F	i	0.44	-4	i	i	i	.	.	.
COC(=O)c1ccc(C(NC(=O)OCc2ccccc2)/C(C)=C/[C@@H](C)C(=O)NCc2ccc(-c3ccccc3)cc2)cc1 (some centres undefined)	i	1.9	-14	i	i	i	.	.	.
Cc1nn(-c2cc(C(F)(F)F)ccc2Cl)c2nc(C(Cl)(Cl)Cl)[nH]c(=O)c12	i	0.54	-4	i	i	i	i	i	i
O=C(/C=C/c1cn(CC(O)CN2CCCCC2)c2ccccc12)c1ccccc1 (centres undefined)	i	-4	-21	i	i	i	.	.	.
O=Cc1ccc(-c2cccs2)s1	.	.	.	i	.	.	.	.	.
COc1ccc(/C(C)=N/Nc2ccc(C(=O)O)cc2)c(OC)c1	i	-1.1	1	i	i	i	.	.	.
C/C(=N\Nc1ccc(F)cc1F)c1ccccc1O	i	0.02	-10	i	i	i	.	.	.
CCc1ccc(NC(=O)COC(=O)/C(=C/c2ccccc2OC)c2ccccc2)cc1	i	1	-7	i	i	i	i	i	i
O=C(N/N=C/c1ccc(-c2cccc(C(F)(F)F)c2)o1)c1cccc(F)c1	i	1.9	-19	i	-9.9*	i	i	i	i
COc1ccccc1-c1nc(C#N)c(N2CCN(c3cccc(Cl)c3)CC2)o1	i	-1.8	-13	i	-8.6*	i	48%*	i	i
O=C(CSc1nc(CCC2CCCC2)nc2ccccc12)NCc1ccc2c(c1)OCO2	i	-0.46	-8	i	-13*	i	47%*	i	i
CN(C)S(=O)(=O)c1cccc(NC(=O)CCNC(=O)c2ccccc2Cl)c1	i	-0.49	-6	i	i	i	.	.	.
Nc1nc(Nc2ccc(Cl)cc2)c(NC=O)c(=O)[nH]1	i	0.39	-3	i	i	i	.	.	.
CCCc1cc(-c2nc(-c3ccc(Br)cc3)cs2)ccn1	i	-0.06	-6	i	-10*	i	i	i	26%*
CSc1ccccc1OCc1cc(C(=O)N2CCN3CCCC3C2)no1 (centres undefined)	i	-1.4	-3	i	i	i	.	.	.
O=C(CC(c1ccccc1)c1cc(Br)ccc1O)NCc1ccco1 (centres undefined)	i	-2.4	-17	-11*	-11*	i	48%*	i	i
Cc1ccc(NC(=S)NNc2ccc([N+](=O)[O-])cc2S(=O)(=O)Nc2ccccc2C(=O)O)cc1C	i	-0.63	-11	i	i	i	i	i	i
COc1ccc(S(=O)(=O)N2CCC(C(=O)NC3CCCC3)CC2)cc1C	i	-0.89	-2	i	i	i	.	.	.
SMILES	KCNQ1 block	Kir21 inh	hERG protect	KCNK3 block	KCNK9 block	KCNQ1 act	KCNK9 block conf	Kir2-1 spec	HEK293 Tl ctr
CCCN(CC(=O)Nc1cc(Cl)ccc1Cl)C(=O)c1ccc2n[nH]nc2c1	.	.	.	i	.	.	.	.	.
C/C(=N\NC(=S)NCCc1ccccc1)c1ccc(C)cc1	i	1.9	-12	i	i	i	i	i	i
CN(C)c1ccc(N=c2sc3ccccc3n2C)cc1	i	2.2	-1	i	i	i	i	i	i
CCOC(=O)C1(CCCc2ccccc2)CCN(C2CCSCC2)CC1	i	-1.8	-13	i	i	i	i	i	i
O=C(CSc1ccc(Br)c2cccc(Cl)c12)Nc1ccc(S(=O)(=O)Nc2nccs2)cc1	i	-0.36	-9	i	i	i	i	i	i
CC(C)(C)OC(=O)N1CCN(c2ccc(CNC(=O)c3ccc(Cl)cc3)cc2)CC1	i	0.84	-2	i	i	i	i	i	i
Cc1cccc(N(Cc2ccccc2)C(=O)c2cc(S(=O)(=O)N3CCOCC3)ccc2Cl)c1	i	-1.4	-11	i	i	i	i	i	i
COc1cccc(/C=N/Nc2nc(Nc3ccccc3)nc(-n3nc(C)cc3C)n2)c1O	i	-0.45	-13	i	-10*	i	43%*	i	24%*
CC(C)(Oc1ccc(Cl)cc1)C(=O)NC1CC1	i	0.17	-4	i	i	i	.	.	.
CCCCOC(=O)c1ccc(N/C(=N\S(=O)(=O)c2ccccc2)c2ccccc2)cc1	i	0.86	-8	i	-12*	i	52%*	i	37%*
CCOC(=O)Cc1c(C)nc2c(-c3ccc(OC)cc3)c(C)nn2c1C	i	2	-10	i	i	i	i	i	i
